Test results from ChEMBL document CHEMBL4004863, “Design, synthesis, biological evaluation and X-ray structural studies of potent human dihydroorotate dehydrogenase inhibitors based on hydroxylated azole scaffolds” (Eur J Med Chem, 2017).
pIC50: −log10 of the molar value. Converted amounts (≈) assume the structure as drawn. The source made the active and inactive calls. The rule behind the calls is not given here.

Assays:
[1] = system: Jurkat; test: Antiproliferative activity against human Jurkat T cells assessed as DNA content after 72 hrs by Hoechst 33258 dye based fluorometric method; format: functional, cell-based
Summary of the method: (§1)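 Jurkat T cells grown in X-VIVO 15 with 10% FBS and antibiotic-antimycotic at 37 °C, 5% CO2, passages 5–10, mycoplasma-free, STR-authenticated. IC50 came from nonlinear regression, mean ± SE of three experiments. Uridine, where added, was at 100 μM.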

[2] = system: Jurkat; test: Cytotoxicity against human Jurkat T cells assessed as compound concentration required to induce up to 30% cell death after 72 hrs by CellTox green assay
[3] = Stability in human Jurkat cells assessed as parent compound remaining at 100 uM after 72 hrs by HPLC-UV method; format: ADME, cell-based; details: read-out: Stability
[4] = Solubility in pH 7.4 PBS buffer at 1 mg after 24 hrs by HPLC-UV method; format: physicochemical
[5] = system: PBMC; test: Immunosuppressive activity against human PBMC assessed as inhibition of PHA-stimulated cell proliferation preincubated for 2 hrs followed by PHA stimulation for 72 hrs by BrdU incorporation assay; format: functional, cell-based
[6] = system: Jurkat; test: Antiproliferative activity against human Jurkat T cells assessed as DNA content up to 100 uM after 72 hrs in presence of exogenous uridine by Hoechst 33258 dye based fluorometric method; format: functional, cell-based; summary of the method: as §1
[7] = Selectivity index, ratio of compound concentration required to induce up to 30% cell death in human Jurkat T cells to IC50 for antiproliferative activity against human Jurkat T cells; format: functional
Summary of the method: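 Ratio of two Jurkat T-cell readouts, both after 72 h compound or DMSO exposure of 5×10^3 cells/well. The numerator is the concentration causing ≥30% cytotoxicity by CellTox green (0.001–100 μM). Cells were grown in X-VIVO 15 with 10% FBS; three independent experiments.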

[8] = system: Jurkat; test: Antiproliferative activity against human Jurkat T cells assessed as DNA content up to 200 uM after 72 hrs in presence of exogenous uridine by Hoechst 33258 dye based fluorometric method; format: functional, cell-based
Summary of the method: as §1, with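 “STR-authenticated. 5×10^3 cells were exposed to 0.001–200 μM compound or DMSO vehicle for 72 h, lysed in 0.02% SDS/SSC, and stained with Hoechst 33258 (ex 355/em 460 nm).” for “STR-authenticated.”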

[9] = Solubility in human Jurkat cell growing medium with 1% DMSO at 1 mg after 24 hrs by HPLC-UV method; format: physicochemical
[10] = Solubility in pH 7.4 PBS buffer with 1% DMSO at 1 mg after 24 hrs by HPLC-UV method; format: physicochemical

| pIC50 [1] | remaining at 72 h, 100 µM [3] [%] | SMILES | Activity [2] [µM] | solubility at 24 h [4] [µM] | pIC50 [5] | Activity [6] | Selectivity Index [7] | Activity [8] | solubility at 24 h [9] [µM] | solubility at 24 h [10] [µM] |
| --- | --- | --- | --- | --- | --- | --- | --- | --- | --- | --- |
| 4.88 | – | Cn1nc(O)c(C(=O)Nc2c(F)cc(-c3ccccc3)cc2F)n1 | 49.3 | – | – | – | – | – | – | – |
| 5.49 | – | O=C(Nc1c(F)c(F)c(-c2ccccc2)c(F)c1F)c1c(O)nnn1CC1CC1 | 6 | – | – | – | – | – | – | – |
| 4.22 | – | O=C(Nc1c(F)c(F)c(-c2ccccc2)c(F)c1F)c1no[nH]c1=O | > 100 | – | – | – | – | – | – | – |
| 5.60 | – | O=C(Nc1c(F)c(F)c(-c2cccc(OC(F)(F)F)c2)c(F)c1F)c1nsnc1O | 5.2 | – | – | – | – | – | – | – |
| 5.15 | – | O=C(Nc1c(F)c(F)c(-c2ccccc2)c(F)c1F)c1nn(CC2CC2)nc1O | 11 | – | – | – | – | – | – | – |
| 4.17 | – | O=C(Nc1c(F)c(F)c(-c2cccc(OC(F)(F)F)c2)c(F)c1F)c1no[nH]c1=O | > 100 | – | – | – | – | – | – | – |
| 5.24 | 99 | Cn1nnc(O)c1C(=O)Nc1c(F)c(F)c(-c2ccccc2)c(F)c1F | 8.3 | 48 (≈ 17.6 µg/mL) | – | – | – | – | – | – |
| 4.45 | – | Cn1nc(O)c(C(=O)Nc2ccc(-c3ccccc3)cc2F)n1 | 56.8 | – | – | – | – | – | – | – |
| – | 101 | C/C(O)=C(\C#N)C(=O)Nc1ccc(C(F)(F)F)cc1 [TERIFLUNOMIDE] | 53 | – | 4.27 | – | – | inactive | – | – |
| 6.03 | 98 | Cc1c(-c2ccc(-c3ccccc3F)cc2)nc2ccc(F)cc2c1C(=O)O [BREQUINAR] | 45 | 359 (≈ 135 µg/mL) | 5.37 | inactive | – | – | – | – |

| SMILES | pIC50 [1] | remaining at 72 h, 100 µM [3] [%] | Activity [2] [µM] | solubility at 24 h [4] [µM] | pIC50 [5] | Activity [6] | Selectivity Index [7] | Activity [8] | solubility at 24 h [9] [µM] | solubility at 24 h [10] [µM] |
| --- | --- | --- | --- | --- | --- | --- | --- | --- | --- | --- |
| O=C(Nc1c(F)c(F)c(-c2ccccc2)c(F)c1F)c1nsnc1O | 5.98 | 80 | 78 | 1690 (≈ 626 µg/mL) | 5.21 | inactive | 70 | – | – | – |
| Cc1c(C(=O)Nc2c(F)c(F)c(-c3ccccc3)c(F)c2F)c(O)nn1C | 5.65 | 94 | 82 | < 0.1 | 4.97 | inactive | 70 | – | > 100 | 7 (≈ 2.66 µg/mL) |
